From ChEMBL document CHEMBL4145532, “Design and synthesis of new potent N,N-bis(arylalkyl)piperazine derivatives as multidrug resistance (MDR) reversing agents” (Eur J Med Chem, 2018)
pEC50: −log10 of the molar value. Activity calls are given as the source filed them. The rule behind the calls is not given here.

How the values were obtained:
[1] = species: Homo sapiens; experiment: (§1) Inhibition of P-gp in human K562/Dox cells assessed as potentiation of doxorubicin-induced cytotoxicity after 72 hrs by MTT assay; type: cell-based
Summary of the method: (§2)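 Doxorubicin (0.0001–100 μM) was tested alone or combined with modulator at 0.1, 1.0 or 3.0 μM on K562/DOX or parental K562 cells, seeded at 10^4 cells/well. Plates ran 72 h at 37 °C in 5% CO2, followed by 3 h MTT, acidified isopropanol and A570. Doxorubicin IC50 was taken as mean ± SE of at least three determinations with quadruplicate cultures.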

[2] = Half life in PBS up to 1 uM by LC-MS/MS analysis; type: physicochemical
Summary of the method: (§3)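 Analyte at 1 μM was placed in PBS, pooled human plasma (healthy male volunteers) or Sprague-Dawley male rat plasma. Samples were incubated at 37 °C for 0, 30, 60 and 120 min in triplicate. Internal standard was added, samples were centrifuged, and supernatants were dried and redissolved in 10 mM formic acid water:acetonitrile 80:20. Quantitation was by LC-MS/MS, positive ESI, MRM. Plasma hydrolytic activity was checked with ketoprofen ethyl ester or enalapril.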

[3] = Cytotoxicity against human K562/Dox cells at 0.1 to 3 uM after 72 hrs by MTT assay; type: cell-based
Summary of the method: (§4)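 Compounds were given alone at 0.1, 1.0 and 3.0 μM to parental K562 and to P-gp-overexpressing K562/DOX cells. Exponential-phase cells were seeded at 10^4 cells/well and kept 72 h at 37 °C in 5% CO2. MTT was then added for 3 h, formazan was dissolved in acidified isopropanol, and absorbance was read at 570 nm.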

[4] = species: Homo sapiens; experiment: Inhibition of P-gp in human K562/Dox cells assessed as increase in Rh-123 accumulation at 1 uM preincubated for 15 mins followed by Rh-123 addition measured after 30 to 60 mins by FACS analysis; type: cell-based
Summary of the method: (§5)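 Cells (K562/DOX or parental K562) got modulator at 1.0 μM, with 15 min pre-exposure, then were loaded with 5.0 μM rhodamine-123 for 30 min at 37 °C in 5% CO2. After washing, cells sat in Rh-123-free medium with or without modulator for 30 or 60 min efflux. Cells were washed in ice-cold PBS and read by flow cytometry (≥20,000 gated events). MFI ratio is median fluorescence of treated over untreated control.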

[5] = species: Homo sapiens; experiment: (§6) Inhibition of P-gp in human K562/Dox cells assessed as reduction in Rh-123 efflux by measuring mean fluorescence intensity at 1 uM preincubated for 15 mins followed by Rh-123 addition for 30 mins and subsequent replacement in Rh-123 free medium measured after 60 mins by FACS analysis; type: cell-based
Summary of the method: (§7)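 K562/DOX cells pretreated with modulator (1.0 μM) 15 min before loading with 5.0 μM rhodamine 123 for 30 min at 37 °C, 5% CO2. Washed, then held in Rhd 123-free medium with or without modulator for 30 or 60 min. Cells washed in ice-cold PBS and analysed by flow cytometry (≥20,000 gated events). MFI ratio = median fluorescence of treated/untreated control. Mean ± SE, three independent experiments.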

[6] = system: K562; experiment: Potentiation of doxorubicin-induced cytotoxicity against human K562 cells at 0.1 to 3 uM after 72 hrs by MTT assay; type: functional, cell-based; summary of the method: as §2
[7] = Half life in Sprague-Dawley rat plasma up to 1 uM by LC-MS/MS analysis; type: ADME, cell-free; summary of the method: as §3
[8] = system: K562; experiment: Potentiation of doxorubicin-induced cytotoxicity against human K562 cells at 1 uM after 72 hrs by MTT assay; type: functional, cell-based; summary of the method: as §2
[9] = species: Homo sapiens; experiment: (§8) Inhibition of P-gp in human K562/Dox cells assessed as reduction in Rh-123 efflux by measuring mean fluorescence intensity at 1 uM preincubated for 15 mins followed by Rh-123 addition for 30 mins and subsequent replacement in Rh-123 free medium measured after 30 mins by FACS analysis; type: cell-based; summary of the method: as §7
[10] = system: K562; experiment: Induction of Rh-123 accumulation in human K562 cells at 1 uM preincubated for 15 mins followed by Rh-123 addition and measured after 30 mins by FACS analysis; type: functional, cell-based; summary of the method: as §5
[11] = species: Homo sapiens; experiment: Inhibition of P-gp in human K562/Dox cells assessed as potentiation of doxorubicin-induced cytotoxicity by measuring ratio of doxorubicin IC50 to doxorubicin IC50 in presence of test compound at 1 uM after 72 hrs by MTT assay; type: cell-based
Summary of the method: (§9)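 K562/DOX cells were exposed 72 h to doxorubicin (0.0001–100 μM) with or without modulator at 0.1, 1.0 or 3.0 μM, then read by MTT at 570 nm. Reversal fold is doxorubicin IC50 without modulator divided by IC50 with modulator. Quadruplicate cultures, at least three determinations.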

[12] = Half life in human plasma up to 1 uM by LC-MS/MS analysis; type: ADME, cell-free; summary of the method: as §3
[13] = system: K562; experiment: Cytotoxicity against human K562 cells at 0.1 to 3 uM after 72 hrs by MTT assay; type: cell-based; details: k562, 72 h; summary of the method: as §4
[14] = species: Homo sapiens; experiment: Inhibition of P-gp in human K562/Dox cells assessed as potentiation of doxorubicin-induced cytotoxicity by measuring ratio of doxorubicin IC50 to doxorubicin IC50 in presence of test compound at 0.1 uM after 72 hrs by MTT assay; type: cell-based; summary of the method: as §9
[15] = system: K562; experiment: Inhibition of Rh-123 efflux in human K562 cells at 1 uM preincubated for 15 mins followed by Rh-123 addition for 30 mins and subsequent replacement in Rh-123 free medium measured after 30 to 60 mins by FACS analysis; type: functional, cell-based; summary of the method: as §5
[16] = species: Homo sapiens; experiment: Inhibition of P-gp in human K562/Dox cells assessed as potentiation of doxorubicin-induced cytotoxicity by measuring ratio of doxorubicin IC50 to doxorubicin IC50 in presence of test compound at 3 uM after 72 hrs by MTT assay; type: cell-based; summary of the method: as §9
[17] = as §1; type: cell-based; details: K562, 72 h; summary of the method: as §2
[18] = Cytotoxicity against human K562/Dox cells at 3 uM after 72 hrs by MTT assay relative to control; type: cell-based; summary of the method: as §4
[19] = species: Homo sapiens; experiment: as §6, with “measuring increase in” for “measuring”, “analysis relative to control” for “analysis”; type: cell-based; summary of the method: as §5
[20] = species: Homo sapiens; experiment: as §8, with “measuring increase in” for “measuring”, “analysis relative to control” for “analysis”; type: cell-based; summary of the method: as §5

SMILES | inhibition [1] | half-life [2] | Activity [3] | P-gp inhibition activity call (increase in Rh-123 accumulation) [4] | Flu intensity [5] | Activity [6] | half-life [7] | Activity [8] | Flu intensity [9] | Activity [10] | Ratio IC50 [11] | half-life [12] | Activity [13] | Ratio IC50 [14] | inhibition [15] | Ratio IC50 [16] | pEC50 [17] | Activity [18] | fold change (FC) [19] | fold change (FC) [20]
COc1ccc(C(CCCN2CCN(CCOc3cc(OC)c(OC)c(OC)c3)CC2)c2ccc(OC)cc2)cc1 | Dose-dependent effect | > 4 h | Non-Toxic | Active | 1.4 | inactive | > 4 h | inactive | 5.5 | inactive | 4.5 | > 4 h | Non-Toxic | 2.4 | inactive | 8.8 |  |  |  | 
COc1cc2c(cc1OC)CN(CCc1ccc(NC(=O)c3cc(OC)c(OC)cc3NC(=O)c3cnc4ccccc4c3)cc1)CC2 |  |  |  |  |  |  |  |  |  |  | 31.4 |  |  |  |  |  |  |  |  | 
CCOC(=O)[C@H](CCc1ccccc1)N[C@@H](C)C(=O)N1CCC[C@H]1C(=O)O |  |  |  |  |  |  | 0.417 h |  |  |  |  |  |  |  |  |  |  |  |  | 
COc1ccc(C(CCCN2CCN(Cc3cc(OC)c(OC)c(OC)c3)CC2)c2ccc(OC)cc2)cc1 | Dose-dependent effect | > 4 h |  | Active | 11.1 | inactive | > 4 h | inactive | 30 | inactive | 10.5 | > 4 h | Non-Toxic | 1.2 | inactive | 73.3 | 5.72 | <= 30% | 10 | 30
COc1ccc(C(CCCN2CCN(C/C=C/c3cc(OC)c(OC)c(OC)c3)CC2)c2ccc(OC)cc2)cc1 | Dose-dependent effect | > 4 h | Non-Toxic | Active | 49.9 | inactive | > 4 h | inactive | 108 | inactive | 12.9 | > 4 h | Non-Toxic | 1.9 | inactive | 44 | 5.57 |  | 50 | 100
COc1cc(/C=C/CN2CCN(Cc3c4ccccc4cc4ccccc34)CC2)cc(OC)c1OC | Dose-dependent effect | > 4 h | Non-Toxic | Active | 2.4 | inactive | > 4 h | inactive | 7.5 | inactive | 8.8 | > 4 h | Non-Toxic | 1.7 | inactive | 22 |  |  |  | 
CCOC(=O)C(C)c1cccc(C(=O)c2ccccc2)c1 (stereo not drawn) |  |  |  |  |  |  |  |  |  |  |  | 1.83 h |  |  |  |  |  |  |  | 
